Assay outcomes as filed in PubChem BioAssay.
Sampled rows, rich in hits. Any-hit rate of the full collection: about 12%.
Diaphorase act: compounds boosting diaphorase resazurin reduction – biochemical, uHTS, resorufin fluorescence, counter-screen for diaphorase-coupled primary assays, primary screen. Diaphorase/resazurin coupled assay, 16 min; active compounds read high; 1 = vehicle wells, 0 = NADH-free wells. AID 1229, 2008. activation factor at 20 µM. 190,000 compounds, 0.005% hits;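 active = diaphorase activity raised at least twofold by the compound at 20 µM; inactive = activation factor below 2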
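Assay system: bacterial diaphorase enzyme (C. kluyveri) / Input: enzyme 0.07 U/mL final / Medium: 50 mM HEPES pH 7.4 with 4.542 mM MgCl2, 0.005% Tween 20 / Doses: single compound dose of 20 µM, 1% DMSO final / Incubation: 16 min enzyme reaction, ambient temperature / Signal: fluorescence, excitation 544 nm and emission 590 nm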
Lmaj promast: Leishmania major promastigote growth inhibition, primary screen; Leishmania major promastigotes, resazurin fluorescence viability; inhibition, % at 10 µM; 200,000 compounds, 9% hits; in the data active = inhibition above about 50%;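 also: promastigotes grown with compound for 44 hours at 28 °C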
KCC2 mod: KCC2 cotransporter modulators, thallium flux, primary screen, cell-based, HEK293 KCC2, FluoZin-2 fluorescence, MLSMR; AID 1456, 2008; Solute carrier family 12 member 5 (Homo sapiens), Q9H2X9; KCC2 cells, thallium flux FluoZin-2 fluorescence; B-score of Tl+ flux slope (higher = more flux/activation; lower = inhibition) at 10 µM; 190,000 compounds, 2.2% hits;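 active = thallium flux slope and its plate-corrected score both differing from the plate sample mean at a set confidence after two filtering rounds, in either direction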;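 also: slope of fluorescence scaled to starting intensity during 10 to 20 s after thallium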
Target sequence (Q9H2X9 whole entry, looked up): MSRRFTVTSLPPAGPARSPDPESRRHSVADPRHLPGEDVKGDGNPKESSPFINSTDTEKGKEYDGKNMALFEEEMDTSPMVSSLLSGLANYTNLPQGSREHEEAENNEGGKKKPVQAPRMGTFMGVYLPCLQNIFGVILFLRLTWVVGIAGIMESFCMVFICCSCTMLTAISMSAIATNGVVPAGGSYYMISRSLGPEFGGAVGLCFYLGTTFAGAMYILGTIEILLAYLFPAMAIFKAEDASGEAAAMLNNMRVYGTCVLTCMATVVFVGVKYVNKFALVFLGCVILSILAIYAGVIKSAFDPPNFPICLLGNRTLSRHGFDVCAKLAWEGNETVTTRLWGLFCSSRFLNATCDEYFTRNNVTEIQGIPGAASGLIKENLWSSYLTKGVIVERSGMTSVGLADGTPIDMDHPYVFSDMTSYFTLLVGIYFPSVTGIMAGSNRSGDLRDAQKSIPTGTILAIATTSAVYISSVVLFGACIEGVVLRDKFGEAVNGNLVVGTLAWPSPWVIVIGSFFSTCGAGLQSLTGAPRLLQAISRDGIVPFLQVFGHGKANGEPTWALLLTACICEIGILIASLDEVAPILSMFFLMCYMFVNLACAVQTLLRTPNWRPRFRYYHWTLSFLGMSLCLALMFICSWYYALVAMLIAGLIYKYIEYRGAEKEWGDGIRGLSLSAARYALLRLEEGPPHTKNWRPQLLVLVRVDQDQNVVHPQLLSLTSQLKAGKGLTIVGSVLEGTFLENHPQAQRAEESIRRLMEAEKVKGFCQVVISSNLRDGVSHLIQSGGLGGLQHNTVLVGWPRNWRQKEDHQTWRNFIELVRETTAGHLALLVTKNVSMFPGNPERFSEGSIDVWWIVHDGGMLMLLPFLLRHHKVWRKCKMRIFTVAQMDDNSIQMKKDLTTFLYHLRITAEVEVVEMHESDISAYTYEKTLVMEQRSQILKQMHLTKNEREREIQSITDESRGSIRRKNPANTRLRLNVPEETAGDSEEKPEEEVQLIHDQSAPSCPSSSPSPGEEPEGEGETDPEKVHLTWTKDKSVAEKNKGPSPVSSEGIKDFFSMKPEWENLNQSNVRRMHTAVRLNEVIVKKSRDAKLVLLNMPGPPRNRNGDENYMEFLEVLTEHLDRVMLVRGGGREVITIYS
Diaph inh CS: diaphorase inhibitors and chemical oxidizers, primary screen, counter-screen for diaphorase-coupled primary assays, biochemical, uHTS, resorufin fluorescence; diaphorase resazurin-to-resorufin fluorescence, NADH, 16 min; bacterial (C. kluyveri) enzyme, not human; AID 1217, 2008; inhibition, % at 20 µM; 190,000 compounds, 0.69% hits;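 active = primary screen inhibition at 20 µM above a set limit, cut at about 50% in these data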;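 also: plate controls were DMSO with full reaction for no effect and wells lacking NADH for full effect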
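Benchmarks: positive control wells lacking NADH, neutral wells with DMSO only. System: bacterial diaphorase enzyme (C. kluyveri). Input: 0.14 U/mL diaphorase, enzyme working solution. Detection: resorufin fluorescence, excitation 544 nm, emission 590 nm. Times: 16-min room-temperature incubation before reading.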
ROMK mod: ROMK potassium channel modulators, primary screen, cell-based, thallium flux, MLSMR library | B-score at 10 µM | AID 1918, 2009 | 130,000 compounds, 2% hits | Tet-inducible ROMK, thallium flux fluorescence; actives lie on both sides | ATP-sensitive inward rectifier potassium channel 1 (Homo sapiens), P48048;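 active = signal ratio slope over the read window, or its plate-corrected B-score, at least 3 SD from the plate mean, either direction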;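 also: B-score of the F/F0 ratio slope over 7 to 12 s after thallium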
WT yeast gro inh: growth inhibition of WT strain, primary screen, mitochondrial fusion inhibitor project, WT and mutant strains, chemical genetic. 190,000 compounds, 2.1% hits. mitochondrial fusion phenotypic screen. AID 1362, 2008. inhibition, % at 10 µM; in the data active = inhibition above about 58%; tested in S. cerevisiae
* = called active by the depositor; i = inactive; x = not tested or not shown.

SMILES | Diaphorase act | Lmaj promast | KCC2 mod | Diaph inh CS | ROMK mod | WT yeast gro inh
CCCOC(=O)C(=O)NNc1ccccc1 | 1 | 29 | 0.21 | 1 | -0.65 | 58
Cc1ccccc1-c1n[nH]c(=S)n1Cc1ccccc1 | 1.1 | -6 | -0.93 | -9 | 0.63 | 13
Cn1c(C(=O)OC(C(=O)NC2CCCCC2)c2cccnc2)cc2sccc21 (stereo not drawn) | 0.9 | 97* | 0.01 | 8 | -0.63 | 0
O=C(Nc1ccc2c(c1)CCC2)c1cccc(F)c1 | 1 | 83* | -1.1 | -4 | x | -3
COc1ccc(Cn2c(N)c(C#N)c3nc4ccccc4nc32)cc1OC | 0.8 | 18 | -0.0011 | 17 | 0.17 | -6
Cc1ccc(-n2c(C)nc3oc4ccccc4c(=O)c3c2=O)cc1 | 0.4 | 14 | x | 56* | x | -10
COc1ccc(NC(=O)COC(=O)/C=C/c2ccc(OC)c(S(=O)(=O)N3CCOCC3)c2)cc1 | 0.8 | 57* | 0.13 | 15 | x | -23
CNC(=S)N/N=C/c1c(C(=O)OC)cnn1-c1ccc(F)cc1F | x | x | 2.2 | x | -0.024 | x
O=C(C1=C[C@@H](C2CC2)C[C@@H](OCc2ccc(CO)cc2)O1)N1CCN(Cc2ccccc2)CC1 | 0.9 | -5 | -2.2 | 8 | x | -13
Cc1cc(C)c2c(NC(=S)NC(=O)c3ccccc3)n[nH]c2n1 | 0.9 | 8 | -0.45 | 12 | 0.047 | -2
COc1cccc(-c2ccc(SCc3ccccn3)nn2)c1 | 1 | 4 | -1.7 | 4 | -0.86 | 44
CC(C)CN1C(=O)C(=Nc2cccnc2)c2ccccc21 | 0.9 | 82* | -0.94 | 6 | 0.019 | 8
O=C(Nc1cccc(Cl)c1N1CCCC1)c1ccc(Br)o1 | 0.9 | -3 | x | 11 | x | 68*
S=C(Nc1ccccc1)N1CCn2cccc2C1c1cccnc1 (stereo not drawn) | 0.8 | 86* | 0.37 | 15 | x | -4
O=C(CC1C(=O)NCCN1Cc1ccc(F)c(F)c1)NCCCn1ccnc1 (stereo not drawn) | 1.1 | -3 | 0.82 | -14 | -0.56 | 13
COc1cccc(NC(=O)Nc2ccc(C(C)(C)C)cc2)c1 | 0.8 | 1 | 1 | 24 | x | 63*
Cc1ccccc1C(=O)NC1CCN(Cc2ccccc2)CC1 | 1 | 85* | 0.79 | 5 | -0.035 | -11
COc1cccc(C(=O)O/N=C(\N)Cc2ccc(Cl)cc2)c1 | 0.8 | 5 | -0.83 | 18 | -2.2 | 68*
CC(C(=O)OCc1nnc(-c2ccccc2)o1)N1C(=O)C2CCCCC2C1=O (stereo not drawn) | 1 | 0 | -0.0073 | 5 | x | 11
O=c1c2ccccc2c(-c2ccccc2)nn1Cc1c(Cl)cccc1Cl | 0.8 | 5 | x | 22 | x | 61*
Cc1ccc(-n2cccn2)c(CN2CCCC(C(=O)c3sccc3C)C2)c1 (stereo not drawn) | 0.9 | 87* | x | 13 | -0.77 | 12
Cc1ccc(C(C(=O)NCc2ccco2)N(C(=O)Cn2nnc3ccccc32)c2ccccc2)o1 (stereo not drawn) | 0.8 | 14 | x | 19 | x | 11
CCNc1nc(NCC)n2c(SC(C(=O)Nc3cc(C)ccc3OC)c3ccccc3)nnc2n1 (stereo not drawn) | 0.9 | 89* | -1.5 | 14 | -1.2 | -17
C=CCc1cccc(/C=N/NC(=O)c2ccccc2OC)c1O | 0.8 | 98* | -0.3 | 21 | 0.98 | 8
Cc1ccccc1OCCN1CCC(Cc2ccccc2)CC1 | 1 | 82* | -0.89 | 3 | -1.3 | 37
SMILES | Diaphorase act | Lmaj promast | KCC2 mod | Diaph inh CS | ROMK mod | WT yeast gro inh
COC(=O)C(CCSC)NC(=O)C(NC(=O)C1CCC(C)CC1)C(C)C (stereo not drawn) | 1 | 69* | x | 4 | x | -31
COc1ccc(CN(C)Cc2ccccc2)c(OC)c1OC | 0.9 | -2 | -0.011 | 14 | -0.59 | -14
Cc1ccc(NS(=O)(=O)c2ccc(C(=O)OCC(=O)NCC3CCCO3)cc2)cc1 (stereo not drawn) | 1 | 1 | -0.27 | -2 | -0.71 | -17
COC(=O)c1c(S(=O)(=O)NCc2ccccc2)sc(C(=O)O)c1C | 1 | -8 | x | 2 | 2 | 7
S=C(Nc1ccc(Oc2ccccc2)cc1)NC1CCCCCC1 | 0.8 | 16 | -1.2 | 23 | x | 69*
CCn1c(O)c(/C=N/N=C/c2ccccc2)c2ccc(C3=NNC(=O)CC3)cc21 | 1 | 89* | -0.49 | 1 | -0.26 | 42
CCCNC(=O)c1cccc(Cn2nc(C)c(Br)c2C)c1 | 0.9 | 6 | -2.5 | 5 | x | -5
O=C(CSc1nc(-c2ccccc2F)nc2nc[nH]c12)Nc1c(Cl)cc(Cl)cc1Cl | 0.9 | -6 | 0.28 | 7 | x | -9
O=C(NC1CCS(=O)(=O)C1)/C(=C\c1ccco1)NC(=O)c1ccccc1 (stereo not drawn) | x | x | -0.36 | x | 0.69 | x
c1ccc(-c2csc3nnc(SCc4ccc5c(c4)OCCO5)n23)cc1 | 0.8 | 56* | -2.4 | 22 | -0.89 | 22
CC(C)CCC1(CCNC(C)c2cccs2)CCOC(C)(C)C1 (stereo not drawn) | x | x | -1 | x | x | x
COC(=O)c1c(NC(=O)c2ccccc2)sc2c1CC(C)(C)NC2(C)C | 0.9 | 5 | -0.69 | 8 | x | -2
Cc1ccc(Nc2nnc(C3C(=O)N(C)C4(C)CC3c3cc(Br)ccc3O4)s2)cc1 (stereo not drawn) | 0.9 | 69* | -0.015 | 13 | x | 55
COC(=O)CSc1nc(C)cc(C)c1C#N | 0.9 | -6 | 0.47 | 9 | 0.58 | -16
CN(C)c1ccnc(Oc2ccc(C(C)(C)C)cc2)c1C#N | 0.9 | 12 | x | 12 | x | 2
Cc1ccc2c(Cl)cc(Cl)c(OCC(=O)NC(=O)NCc3ccco3)c2n1 | 0.8 | -4 | 1.3 | 24 | x | 1
Cc1ccc(NC(=S)NCc2ccc3c(c2)OCO3)cc1C | 0.9 | -5 | -0.28 | 12 | 1.4 | 61*
Nc1ccc(Oc2ccc3nc(-c4ccccc4)c(-c4ccc([N+](=O)[O-])cc4)nc3c2)cc1 | 0.9 | 39 | 0.68 | 13 | 0.0044 | 25
COc1ccc(-c2cc(C(=O)NCCc3ccc(S(N)(=O)=O)cc3)c3ccccc3n2)cc1 | 1 | -6 | 0.5 | -2 | 0.022 | -17
O=[N+]([O-])c1cc(C(F)(F)F)cc([N+](=O)[O-])c1N1CCN(S(=O)(=O)c2ccccc2)CC1 | 0.8 | 51* | 0.017 | 19 | 0.53 | 1
CCn1c(-c2cc(-c3cccc(OC)c3)nc3ccccc23)n[nH]c1=S | 0.7 | 2 | 2.7* | 32 | 0.074 | 24
CCOc1cc(/C=C2/NC(=O)N(CC(=O)OC)C2=O)ccc1OC | 1 | -8 | 0.85 | 1 | x | -14
CC(NCC(O)COCCC12CC3CC(CC(C3)C1)C2)c1ccccc1 (stereo not drawn) | 1.1 | 100* | 1 | -11 | -1.9 | 76*
